Laboratory results taken from PMC6217956 (The FEBS journal, 2016).

Assays:
Format in all cases: binding
[1] = biological target: T1, PTN (Homo sapiens, UniProt P21246); experiment: PRE control experiment with 4-hydroxy-TEMPO; conditions: under the condition of the PRE experiments
T1 sequence (P21246 33-168): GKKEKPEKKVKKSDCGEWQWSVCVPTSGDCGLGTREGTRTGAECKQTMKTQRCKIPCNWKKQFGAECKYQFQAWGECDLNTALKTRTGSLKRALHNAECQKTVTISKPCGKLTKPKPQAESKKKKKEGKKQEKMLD

[2] = biological target: T2, wild type PTN (Homo sapiens, UniProt P21246); experiment: Immobilized CSA and CSE ELISA of wild type PTN; conditions: immobilized native CS, biotinylated wild type PTN, Langmuir isotherm 1:1
T2 sequence (P21246 33-168): T1 sequence (P21246 33-168)
Summary of the method: (§1)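 Human PTN (wild type or residues 1–114) was expressed in E. coli Origami B (DE3), purified on a heparin column, and biotinylated by EDC coupling to amine-PEG-biotin (MES pH 5.5). CSA or CSE was EDC/NHS-crosslinked overnight to poly-L-lysine-coated amine plates, then blocked with 5% BSA for 1.5 h. PTN at 2.5–0.015 μg/ml, 1 h; streptavidin-HRP 1 h; TMB; HCl stop; A450. Kd by 1:1 Langmuir fit; ≥3 runs, triplicate points.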

[3] = biological target: T3, C-terminal truncated PTN (residues 1 to 114) (Homo sapiens, UniProt P21246); experiment: Immobilized CSA and CSE ELISA of C-terminal truncated PTN; conditions: immobilized native CS, biotinylated truncated PTN (residues 1 to 114)
T3 sequence (P21246 33-146): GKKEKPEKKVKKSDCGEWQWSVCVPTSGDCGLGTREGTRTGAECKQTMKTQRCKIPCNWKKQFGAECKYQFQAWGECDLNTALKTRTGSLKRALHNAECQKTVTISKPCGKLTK
Summary of the method: as §1

Compound	non-specific interactions between the TEMPO moiety and PTN [1]	Kd [2]	Kd [3]
CC1(C)CC(O)CC(C)(C)N1[O] [4-hydroxy-TEMPO]	no non-specific interactions	–	–
Chondroitin Sulfate A [CSA]	–	~0.017 µM	failed to bind
Chondroitin Sulfate E [CSE]	–	four to five	four to five
